Test results as given in ChEMBL document CHEMBL1275496, “In vivo pharmacodynamic target investigation for micafungin against Candida albicans and C. glabrata in a neutropenic murine candidiasis model” (Antimicrob Agents Chemother, 2008).
Converted amounts (≈) assume the structure as drawn. *1 amine or outer side, *2 acyl side, *3 side chain or, on linkers, in order; H or OH if unused. Where a SMILES comes first, the peptide text is derived from it. Bridges are numbered along the chain shown (N, C = ends). [ ]: non-standard residue; d: D form. The star is where a group is joined. hTyr(3S-OH,4S-OH,3'-OSO3H) = N[C@H](C(=O)O)[C@H](O)[C@@H](O)c1ccc(O)c(OS(=O)(=O)O)c1; Orn(4R-OH,5R-OH) = O=C([C@H](C[C@@H](O)[C@@H](O)N[*:3])N[*:1])[*:2]; Pro(3S-OH,4S-Me) = C[C@H]1CN[C@H](C(=O)O)[C@H]1O; X1 = CCCCCOc1ccc(-c2cc(-c3ccc(C(=O)*)cc3)no2)cc1; Gln(3R-OH) = NC(=O)C[C@@H](O)[C@H](N)C(=O)O; Hyp = O=C(O)[C@@H]1C[C@@H](O)CN1

What was measured:
Nakaseomyces glabratus [1] = assay: Antifungal activity against Candida glabrata isolate 5592 infected in ICR/Swiss neutropenic mouse assessed as dose required for 1-log kill after 24 hrs; assay type: functional
How it was run: (§1)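 Neutropenic mice (cyclophosphamide sc 150 mg/kg day −4, 100 mg/kg day −1 and +2) infected iv by tail vein 2 h before therapy. Micafungin given ip every 24 h for 4 days at six fourfold-spaced dose levels, 0.078–80 mg/kg/24 h, 3 mice per group. Kidney CFU read at 96 h. Hill-model fit; dose giving 1 log10 below start-of-therapy burden.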

Nakaseomyces glabratus [2] = assay: Antifungal activity against Candida glabrata isolate 570 infected in ICR/Swiss neutropenic mouse assessed as dose required for 1-log kill after 24 hrs; assay type: functional; how it was run: as §1
[3] = Ratio of AUC in ICR/Swiss neutropenic mouse at static dose of 2.84 mg/kg, ip after 24 hrs to MIC for Candida albicans isolate 98-210; assay type: functional; conditions: route intraperitoneal
[4] = Ratio of AUC in ICR/Swiss neutropenic mouse at static dose of 1.98 mg/kg, ip after 24 hrs to MIC for Candida albicans isolate 580; assay type: functional; conditions: route intraperitoneal
[5] = Ratio of AUC in ICR/Swiss neutropenic mouse at static dose of 2.4 mg/kg, ip after 24 hrs to MIC for Candida glabrata isolate 35315; assay type: functional; conditions: route intraperitoneal
[6] = Ratio of AUC in ICR/Swiss neutropenic mouse at static dose of 0.41 mg/kg, ip after 24 hrs to MIC for Candida glabrata isolate 33609; assay type: functional; conditions: route intraperitoneal
[7] = Ratio of AUC in ICR/Swiss neutropenic mouse at static dose of 1.34 mg/kg, ip after 24 hrs to MIC for Candida glabrata isolate 513; assay type: functional; conditions: route intraperitoneal
[8] = Ratio of AUC in ICR/Swiss neutropenic mouse at static dose of 0.90 mg/kg, ip after 24 hrs to MIC for Candida glabrata isolate 5376; assay type: functional; conditions: dose 0.9 mg/kg; route intraperitoneal
[9] = Ratio of AUC in ICR/Swiss neutropenic mouse at static dose of 3.88 mg/kg, ip after 24 hrs to MIC for Candida glabrata isolate 33616; assay type: functional; conditions: route intraperitoneal
[10] = Ratio of fAUC in ICR/Swiss neutropenic mouse at static dose of 2.18 mg/kg, ip after 24 hrs to MIC for Candida glabrata isolate 34341; assay type: functional; conditions: route intraperitoneal
[11] = Ratio of fAUC in ICR/Swiss neutropenic mouse at static dose of 3.76 mg/kg, ip after 24 hrs to MIC for Candida glabrata isolate 570; assay type: functional; conditions: route intraperitoneal
[12] = Ratio of AUC in ICR/Swiss neutropenic mouse at 1-Log kill dose of 10.4 mg/kg, ip after 24 hrs to MIC for Candida albicans isolate 98-210; assay type: functional; conditions: route intraperitoneal
[13] = Ratio of AUC in ICR/Swiss neutropenic mouse at 1-Log kill dose of 2.36 mg/kg, ip after 24 hrs to MIC for Candida albicans isolate 580; assay type: functional; conditions: route intraperitoneal
[14] = Ratio of AUC in ICR/Swiss neutropenic mouse at 1-Log kill dose of 1.40 mg/kg, ip after 24 hrs to MIC for Candida glabrata isolate 33609; assay type: functional; conditions: dose 1.4 mg/kg; route intraperitoneal
[15] = Ratio of AUC in ICR/Swiss neutropenic mouse at 1-Log kill dose of 6.70 mg/kg, ip after 24 hrs to MIC for Candida glabrata isolate 570; assay type: functional; conditions: dose 6.7 mg/kg; route intraperitoneal
[16] = Ratio of fAUC in ICR/Swiss neutropenic mouse at 1-Log kill dose of 4.60 mg/kg, ip after 24 hrs to MIC for Candida albicans isolate 98-17; assay type: functional; conditions: dose 4.6 mg/kg; route intraperitoneal
[17] = Ratio of fAUC in ICR/Swiss neutropenic mouse at 1-Log kill dose of 10.4 mg/kg, ip after 24 hrs to MIC for Candida albicans isolate 98-210; assay type: functional; conditions: route intraperitoneal
[18] = Ratio of fAUC in ICR/Swiss neutropenic mouse at 1-Log kill dose of 3.77 mg/kg, ip after 24 hrs to MIC for Candida glabrata isolate 35315; assay type: functional; conditions: route intraperitoneal
[19] = Ratio of fAUC in ICR/Swiss neutropenic mouse at 1-Log kill dose of 6.70 mg/kg, ip after 24 hrs to MIC for Candida glabrata isolate 570; assay type: functional; conditions: dose 6.7 mg/kg; route intraperitoneal
[20] = Ratio of fAUC in ICR/Swiss neutropenic mouse at 1-Log kill dose of 7.89 mg/kg, ip after 24 hrs to MIC for Candida glabrata isolate 33616; assay type: functional; conditions: route intraperitoneal
[21] = AUC in healthy human at 100 mg/day; assay type: ADME, organism-based; conditions: plasma
Candida albicans [22] = assay: Antifungal activity against Candida albicans; assay type: functional
How it was run: (§2)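 Broth microdilution MIC per CLSI M27-A2. Two endpoints were read against the drug-free control well: partial inhibition (M1, CLSI recommended) and complete inhibition (M2). Tests were run in duplicate on four separate occasions, and the value is the mean.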

Candida albicans [23] = assay: Antifungal activity against Candida albicans isolate 98-17 by CLSI method; assay type: functional; how it was run: as §2
Nakaseomyces glabratus [24] = assay: Antifungal activity against Candida glabrata isolate 35315 by CLSI method; assay type: functional
How it was run: (§3)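 Broth microdilution per CLSI M27-A2. The MIC was read at partial inhibition (M1) and at complete inhibition (M2) against the drug-free control. Done in duplicate on four separate occasions and reported as the mean.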

Nakaseomyces glabratus [25] = assay: Antifungal activity against Candida glabrata isolate 37661 by CLSI method; assay type: functional; how it was run: as §3
[26] = AUC (0 to infinity) in Candida infected ICR/Swiss neutropenic mouse at 80 mg/kg, ip; assay type: ADME, organism-based; parameters: time infinity, dose 80 mg/kg, route intraperitoneal; conditions: plasma
How it was run: (§4)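 Single intraperitoneal micafungin doses (80, 20, 5 mg/kg in 0.2 ml, 0.15 M NaCl) given to infected neutropenic mice. Serum was taken from 3 mice per time point at 1, 2, 4, 6, 8, 12, 24 and 48 h. Drug was measured by microbiologic assay with C. albicans K1 (LLOQ 0.12 μg/ml). Noncompartmental analysis; half-life by nonlinear least squares; AUC by trapezoidal rule.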

[27] = AUC (0 to infinity) in Candida infected ICR/Swiss neutropenic mouse at 5 mg/kg, ip; assay type: ADME, organism-based; parameters: dose 5 mg/kg, route intraperitoneal, time infinity; conditions: plasma; how it was run: as §4
Nakaseomyces glabratus [28] = assay: Fungistatic activity against Candida glabrata isolate 37661 infected in ICR/Swiss neutropenic mouse after 24 hrs; assay type: functional
How it was run: (§5)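 Neutropenic female ICR/Swiss mice received cyclophosphamide sc at 150 mg/kg on day −4, 100 mg/kg on day −1 and 100 mg/kg on day +2. Mice were infected iv via the tail vein, and ip micafungin in 0.15 M NaCl started 2 h later. Six dose levels from 0.078 to 80 mg/kg/24 h were given q24h for 4 days, 3 mice per dose. Kidney CFU were counted at 96 h. The static dose was derived from a sigmoid Emax (Hill) fit.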

Nakaseomyces glabratus [29] = assay: Fungistatic activity against Candida glabrata isolate 513 infected in ICR/Swiss neutropenic mouse after 24 hrs; assay type: functional; how it was run: as §5
Nakaseomyces glabratus [30] = assay: Fungistatic activity against Candida glabrata isolate 5592 infected in ICR/Swiss neutropenic mouse after 24 hrs; assay type: functional; how it was run: as §5
Candida albicans [31] = assay: Antifungal activity against Candida albicans isolate 580 infected in ICR/Swiss neutropenic mouse assessed as dose required for 1-log kill after 24 hrs; assay type: functional; how it was run: as §1
Nakaseomyces glabratus [32] = assay: Antifungal activity against Candida glabrata isolate 34341 infected in ICR/Swiss neutropenic mouse assessed as dose required for 1-log kill after 24 hrs; assay type: functional; how it was run: as §1

`CCCCCOc1ccc(-c2cc(-c3ccc(C(=O)N[C@H]4C[C@@H](O)[C@@H](O)NC(=O)[C@@H]5[C@@H](O)[C@@H](C)CN5C(=O)[C@H]([C@H](O)CC(N)=O)NC(=O)[C@H]([C@H](O)[C@@H](O)c5ccc(O)c(OS(=O)(=O)O)c5)NC(=O)[C@@H]5C[C@@H](O)CN5C(=O)[C@H]([C@@H](C)O)NC4=O)cc3)no2)cc1` [MICAFUNGIN] (X1-[Orn(4R-OH,5R-OH)]T[Hyp][hTyr(3S-OH,4S-OH,3'-OSO3H)][Gln(3R-OH)][Pro(3S-OH,4S-Me)]; lactam 1-C) showed an Activity (Nakaseomyces glabratus [1]) of 5.46 mg/kg, an Activity (Nakaseomyces glabratus [2]) of 6.7 mg/kg and a RatioAUC/MIC [3] of 5200. For the same compound, the RatioAUC/MIC [4] was 7857, the RatioAUC/MIC [5] was 1103 and the RatioAUC/MIC [6] was 753. The RatioAUC/MIC [7] was 2467, the RatioAUC/MIC [8] was 3571 and the RatioAUC/MIC [9] was 428. The fAUC/MIC [10] was 2.51, the fAUC/MIC [11] was 17.3 and the RatioAUC/MIC [12] was 18400. It also gave a RatioAUC/MIC [13] of 1686, a RatioAUC/MIC [14] of 2600 and a RatioAUC/MIC [15] of 12066. The fAUC/MIC [16] was 10.6, the fAUC/MIC [17] was 46 and the fAUC/MIC [18] was 4.33. It also gave a fAUC/MIC [19] of 30.2, a fAUC/MIC [20] of 2.2 and an AUC [21] of 126 µg·h/mL. It also gave an MIC50 (Candida albicans [22]) of 0.015 µg/mL (≈ 0.0118 µM), an MIC90 (Candida albicans [22]) of 0.03 µg/mL (≈ 0.0236 µM) and an MIC (Candida albicans [23]) of 0.06 µg/mL (≈ 0.0472 µM). It also gave an MIC50 (Candida albicans [23]) of 0.03 µg/mL (≈ 0.0236 µM), an MIC (Nakaseomyces glabratus [24]) of 0.12 µg/mL (≈ 0.0945 µM) and an MIC50 (Nakaseomyces glabratus [24]) of 0.06 µg/mL (≈ 0.0472 µM). For the same compound, the MIC (Nakaseomyces glabratus [25]) was 0.25 µg/mL (≈ 0.197 µM), the MIC50 (Nakaseomyces glabratus [25]) was 0.25 µg/mL (≈ 0.197 µM) and the AUC(0-inf) [26] was 1400 µg·h/mL. The AUC(0-inf) [27] was 138 µg·h/mL, the Activity (Nakaseomyces glabratus [28]) was 9.25 mg/kg and the Activity (Nakaseomyces glabratus [29]) was 1.34 mg/kg. It also gave an Activity (Nakaseomyces glabratus [30]) of 1.8 mg/kg, an Activity (Candida albicans [31]) of 2.36 mg/kg and an Activity (Nakaseomyces glabratus [32]) of 4.26 mg/kg.
